This is an account of results in ChEMBL document CHEMBL1687926, “14-Aminocamptothecins: their synthesis, preclinical activity, and potential use for cancer treatment” (J Med Chem, 2011).

The structures appear in SMILES notation. “And” between values parts separate entries of the source, which are not always exact repeats. Identical values can stand only once.

In data set [1] the test system is NCI-H460. Briefly: Cytotoxicity against human H460 cells after 72 hrs by alamar blue assay. The class given is functional, cell-based. As to conditions: Homo sapiens, NCI-H460, 72 h. In a few lines: (§1)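 Cells seeded at 4 × 10³ per well and grown 24 h. Compounds dissolved in DMSO and diluted in medium to final concentrations, then incubated 72 h at 37 °C, 5% CO₂. Viable cells read by AlamarBlue; IC₅₀ taken as the concentration giving 50% growth inhibition.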
For orientation: Resazurin is reduced to fluorescent resorufin, in cell work by metabolically active cells.

Data set [2] can be described thus: Cytotoxicity against mouse bone marrow cell by CFU-GM assay. The class given is cell-based. A digest of the protocol: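 CFU-GM colony assay on normal human bone marrow (thawed) or mouse femoral marrow (freshly extracted). Human colonies scored after 16-18 days. IC₅₀ taken from triplicate assays.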
A short description of data set [3]: Ratio of IC50 for mouse bone marrow cell to IC50 for human bone marrow cell. As to conditions: bone marrow cells. Type of data set: cell-based. A digest of the protocol:
(§2)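 CFU-GM colony assay in triplicate at 2 × 10⁴ cells per culture, using thawed normal human bone marrow or fresh mouse femoral marrow. Colonies were scored after 16-18 days. The IC50 or IC90 from each species gave the mouse/human ratio.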

The nature of data set [4]: Cytotoxicity against human bone marrow cell by CFU-GM assay. Type of data set: cell-based. As to conditions: for IC50: Homo sapiens, Bone marrow cell; for IC90: human, bone marrow cells.
The nature of data set [5]: Ratio of IC90 for mouse bone marrow cell to IC90 for human bone marrow cell. As to conditions: bone marrow cells. Type of data set: ADME, cell-based. A digest of the protocol: as §2
Data set [6] can be described thus: Resistance ratio of IC50 for human H69AR cells overexpressing MRP1 after 72 hrs s to IC50 for human H69 cells after 72 hrs.
The test system of data set [7] is HT-29. As to the kind of experiment: Cytotoxicity against human HT-29 cells after 72 hrs by alamar blue assay. The class given is functional, cell-based. As to conditions: HT-29, 72 h. In a few lines: as §1
The nature of data set [8]: Resistance ratio of IC50 for human MES-SA/Dx5 cells overexpressing MDR1 after 72 hrs to IC50 for human MESSA cells after 72 hrs. Type of data set: functional. A digest of the protocol:
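Cytotoxicity compared in MDR1-overexpressing lines and their parental wild-type lines. 72 h exposure at 37 °C, viability by AlamarBlue, IC₅₀ at 50% growth inhibition. Resistance ratio = IC₅₀ in overexpressing line / IC₅₀ in parental line.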

Data set [9] has as its system NCI-H69. Briefly: Cytotoxicity against human H69 cells after 72 hrs by alamar blue assay. Type of data set: functional, cell-based. As to conditions: NCI-H69, 72 h. In a few lines: as §1
Data set [10] deals with H69AR. Briefly: Cytotoxicity against human H69AR cells overexpressing MRP1 after 72 hrs by alamar blue assay.
In data set [11] the test system is NCI-H460. Briefly: Cytotoxicity against human H460 cells after 72 hrs by alamar blue assay in presence of 40 mg/ml HSA. The class given is functional, cell-based. As to conditions: NCI-H460, 72 h. A digest of the protocol:
(§3)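 H460 cells seeded at 4 × 10³ per well and grown 24 h. Compounds then cocultured with cells for 72 h at 37 °C, with or without 40 mg/mL human serum albumin. Viability read by AlamarBlue; IC₅₀ = 50% growth inhibition. Ratio compares the IC₅₀ with HSA to the IC₅₀ without.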

Data set [12] is described as follows: Cytotoxicity against human MESSA cells after 72 hrs by alamar blue assay. The class given is functional, cell-based. As to conditions: MES-SA. In a few lines:
as §1

The subject of data set [13] is NCI-H460. As to the kind of experiment: Ratio IC50 for human H460 cells after 72 hrs in presence of 40 mg/ml HSA to IC50 for human H460 cells after 72 hrs. The class given is functional. A digest of the protocol:
as §3

Data set [14] is described as follows: Cytotoxicity against human MES-SA/Dx5 cells overexpressing MDR1 after 72 hrs by alamar blue assay. Type of data set: functional, cell-based. As to conditions: MES-SA/Dx5, 72 h. In a few lines:
as §1

In data set [15] the test system is PC-3. Briefly: Cytotoxicity against human PC3 cells after 72 hrs by alamar blue assay. Type of data set: functional, cell-based. As to conditions: PC-3, 72 h. A digest of the protocol: as §1
The test system of data set [16] is DU-145. As to the kind of experiment: Cytotoxicity against human DU145 cells after 72 hrs by alamar blue assay. As to conditions: DU-145, 72 h. The class given is functional, cell-based. In a few lines: as §1
For data set [17], the system named is SK-MEL-2. Briefly: Cytotoxicity against human SK-MEL-2 cells after 72 hrs by alamar blue assay. Type of data set: functional, cell-based. As to conditions: SK-MEL-2, 72 h. A digest of the protocol: as §1
Data set [18] deals with LNCaP. Briefly: Cytotoxicity against human LNCAP cells after 72 hrs by alamar blue assay. Type of data set: functional, cell-based. In a few lines: as §1
The test system of data set [19] is IGROV-1. As to the kind of experiment: Cytotoxicity against human IGROV1 cells after 72 hrs by alamar blue assay. The class given is functional, cell-based. As to conditions: IGROV-1, 72 h. In a few lines:
as §1

For data set [20], the system named is A-375. As to the kind of experiment: Cytotoxicity against human A375 cells after 72 hrs by alamar blue assay. As to conditions: A-375, 72 h. The class given is functional, cell-based. A digest of the protocol:
as §1

Data set [21] deals with Malme-3M. As to the kind of experiment: Cytotoxicity against human MALME-3M cells after 72 hrs by alamar blue assay. The class given is functional, cell-based. In a few lines: as §1
In data set [22] the test system is PC-3. Briefly: Antitumor activity against human PC3 cells xenografted in nu/nu mouse assessed as tumor growth delay at 2 mg/kg, po QD for 5 days followed by 2days without treatment for 2 weeks. Type of data set: functional. A digest of the protocol: (§4)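 Nude mice (nu/nu), females, or males for the prostate model, 4-6 weeks old, implanted sc in the flank with tumor cells (H460 at 1 × 10⁶). Groups of 10 were randomized at 100-150 mm³. Dosing was oral gavage in 5% DMSO/5% Tween 80/1% CMC in water, QD 5 days on/2 off per cycle, for 2 cycles (H460, PC-3) or 4 cycles (HT29). Tumor volume (length × width²/2) and body weight were measured twice weekly.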

In data set [23] the test system is PC-3. As to the kind of experiment: Antitumor activity against human PC3 cells xenografted in nu/nu mouse assessed as tumor growth inhibition at 2 mg/kg, po QD for 5 days followed by 2days without treatment for 2 weeks. Type of data set: functional. On the set-up: scale not given: the % may be the effect or the level left. A digest of the protocol: as §4
The test system of data set [24] is HT-29. As to the kind of experiment: Antitumor activity against human HT-29 cells xenografted in nu/nu mouse assessed as tumor growth inhibition at 2 mg/kg, po QD for 5 days. On the set-up: scale not given: the % may be the effect or the level left.
In data set [25] the test system is Mus musculus. As to the kind of experiment: Toxicity in nu/nu mouse assessed as body weight loss at 2 mg/kg, po QD for 5 days followed by 2 days without treatment for 2 weeks. The class given is organism-based. On the set-up: dose 2 mg/kg, route oral. As to conditions: in vivo. A digest of the protocol: as §4
Data set [26] deals with NCI-H460. As to the kind of experiment: Antitumor activity against human H460 cells xenografted in nu/nu mouse assessed as tumor growth inhibition at 2 mg/kg, po QD for 5 days followed by 2days without treatment for 2 weeks. On the set-up: scale not given: the % may be the effect or the level left. The class given is functional. A digest of the protocol: as §4
For data set [27], the system named is HT-29. As to the kind of experiment: Antitumor activity against human HT-29 cells xenografted in nu/nu mouse assessed as tumor growth delay at 2 mg/kg, po QD for 5 days.
Data set [28] has as its system NCI-H460. As to the kind of experiment: Antitumor activity against human H460 cells xenografted in nu/nu mouse assessed as tumor growth delay at 2 mg/kg, po QD for 5 days followed by 2days without treatment for 2 weeks. Type of data set: functional. A digest of the protocol:
as §4
(Xenograft models place foreign cells or tissue in a host animal.)

In data set [29] the test system is Mus musculus. As to the kind of experiment: Toxicity in nu/nu mouse assessed as body weight loss at 2 mg/kg, po QD for 5 days followed by 4 days without treatment for 2 weeks. The class given is organism-based. On the set-up: dose 2 mg/kg, route oral. As to conditions: in vivo.

For the molecule `CCc1c2c(nc3ccccc13)-c1c3c(c(CO)c(=O)n1C2)[C@@](O)(CC)C(=O)N3`, the IC50 in data set [1] is over 10000 nM.

As for `CC[C@@]1(O)C(=O)OCc2c1cc1n(c2=O)Cc2cc3c(N)cccc3nc2-1` [9-AMINOCAMPTOTHECIN], the IC50 came to 90 nM in data set [2] and 1 nM in data set [4]. Also, the selectivity ratio came to 75 in data set [3] and 88 in [5]. The molecule further displayed an IC90 in data set [4] of 8 nM.

Consider `CC[C@@]1(O)C(=O)OCc2c1cc1n(c2=O)Cc2cc3ccccc3nc2-1` [CAMPTOTHECIN], for which the Ratio in [6] is over 250; in data set [8] it was 1; in data set [13] it was over 77. For the same molecule, the IC50 is 260 nM in data set [7]; 1 nM in [9]; over 300 nM in data set [10]; over 1000 nM in [11]; 57 nM in data set [12]; 13 nM in data set [1]. In addition, the IC50 came to 52 nM in [14] and 12 nM in [15].

With `CCc1c2c(nc3ccc(OC(=O)N4CCC(N5CCCCC5)CC4)cc13)-c1cc3c(c(=O)n1C2)COC(=O)[C@]3(O)CC` [IRINOTECAN], the IC50 in [2] was found to be 110 nM; in data set [7] it was 220 nM; in data set [16] it was 200 nM; in [17], 100 nM; in data set [9], 22 nM; in data set [10], 250 nM. Also, the IC50 stood at 27 nM in [11]; 1 nM in data set [4]; 10 nM in [12]; 15 nM in data set [1]; 9 nM in data set [18]; 30 nM in data set [19]. Besides, the IC50 in data set [20] was 4 nM; in data set [14], 22 nM; in data set [15], 4 nM; in [21] it was 200 nM. Moreover, the Ratio was determined as 11 in data set [6], 2 in data set [8] and 2 in [13]. Moreover, the selectivity ratio turned out to be 85 in [3] and 100 in data set [5]. Further, in data set [4], the IC90 is 8 nM.

For `CC[C@@]1(O)C(=O)OCc2c1cc1n(c2=O)Cc2cc3c(CN(C)C)c(O)ccc3nc2-1` [TOPOTECAN], the IC50 in [2] was 130 nM; in [7] it was over 1000 nM; in [16] it was 1000 nM; in data set [17] it was 140 nM; in [9], 6 nM; in [10], over 300 nM. In addition, the IC50 is 110 nM in [11]; 8 nM in data set [4]; 4 nM in data set [12]; 45 nM in data set [1]; 9 nM in data set [18]; 160 nM in [19]. Further, the concentration for half-maximal inhibition (IC50) in data set [20] amounted to 13 nM; in data set [14], 33 nM; in data set [15], 45 nM; in data set [21], 1000 nM. In addition, the Ratio in [6] was over 47; in [8] it was 8; in [13], 2. In addition, the Time in [22] was found to be 21 days; in data set [27], 16 days; in data set [28], 5 days. In addition, the selectivity ratio in data set [3] came out at 16; in [5] it was 14. In data set [4], this molecule had an IC90 of 50 nM. The Activity in [23] was 79%; in data set [24] it was 70%; in data set [25] it was 9%; in [26], 46%; in [29] it was 0% and 1%.

Usually IC50 stands for the point on the concentration scale where inhibition reaches its midpoint. One may read the IC90 as the point of the concentration-response curve where the effect stands at 90%.
